ChEMBL document CHEMBL1156910, “Binding of curcumin and its long chain derivatives to the activator binding domain of novel protein kinase C” (Bioorg Med Chem, 2010)

Tests used:
[1] = molecular target: Protein kinase C delta type (Homo sapiens, UniProt Q05655); assay: Binding affinity to GST-tagged PKCdelta expressed in Escherichia coli BL21(DE3) by fluorescence quenching
Procedure, shortened: (§1)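 Isolated C1B subdomain made in E. coli as GST fusion, purified on glutathione-Sepharose, GST removed by thrombin, then ammonium sulfate precipitation and Superdex 75 gel filtration. Excitation 280 nm, intrinsic emission at 350 nm as (F0-F)/F, Hill fit gives EC50.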

[2] = molecular target: Protein kinase C theta type (Homo sapiens, UniProt Q04759); assay: Binding affinity to GST-tagged PKCtheta expressed in Escherichia coli BL21(DE3) by fluorescence quenching; procedure, shortened: as §1
Sequence of Protein kinase C theta type (Q04759 whole entry): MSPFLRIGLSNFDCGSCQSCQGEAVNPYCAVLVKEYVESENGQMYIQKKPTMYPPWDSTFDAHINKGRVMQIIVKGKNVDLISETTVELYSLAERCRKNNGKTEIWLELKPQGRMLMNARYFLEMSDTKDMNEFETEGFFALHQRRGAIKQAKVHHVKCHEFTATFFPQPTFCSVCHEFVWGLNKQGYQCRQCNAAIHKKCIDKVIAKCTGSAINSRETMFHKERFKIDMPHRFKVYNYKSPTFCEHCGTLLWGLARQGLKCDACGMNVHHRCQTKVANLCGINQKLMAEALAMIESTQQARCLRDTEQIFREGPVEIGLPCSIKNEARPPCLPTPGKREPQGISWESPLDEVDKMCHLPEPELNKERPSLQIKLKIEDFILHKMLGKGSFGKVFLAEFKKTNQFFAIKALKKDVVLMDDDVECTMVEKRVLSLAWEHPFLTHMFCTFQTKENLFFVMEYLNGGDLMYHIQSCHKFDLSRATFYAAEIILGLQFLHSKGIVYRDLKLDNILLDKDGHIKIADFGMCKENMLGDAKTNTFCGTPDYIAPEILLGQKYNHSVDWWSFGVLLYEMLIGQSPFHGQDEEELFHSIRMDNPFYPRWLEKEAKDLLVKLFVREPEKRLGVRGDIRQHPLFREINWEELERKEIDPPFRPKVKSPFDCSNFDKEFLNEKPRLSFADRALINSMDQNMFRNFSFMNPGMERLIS

[3] = molecular target: T1, Protein kinase C epsilon type (Homo sapiens, UniProt Q02156); assay: Binding affinity to GST-tagged PKCepsilon expressed in Escherichia coli BL21(DE3) by fluorescence quenching; procedure, shortened: as §1
T1 sequence (Q02156 whole entry): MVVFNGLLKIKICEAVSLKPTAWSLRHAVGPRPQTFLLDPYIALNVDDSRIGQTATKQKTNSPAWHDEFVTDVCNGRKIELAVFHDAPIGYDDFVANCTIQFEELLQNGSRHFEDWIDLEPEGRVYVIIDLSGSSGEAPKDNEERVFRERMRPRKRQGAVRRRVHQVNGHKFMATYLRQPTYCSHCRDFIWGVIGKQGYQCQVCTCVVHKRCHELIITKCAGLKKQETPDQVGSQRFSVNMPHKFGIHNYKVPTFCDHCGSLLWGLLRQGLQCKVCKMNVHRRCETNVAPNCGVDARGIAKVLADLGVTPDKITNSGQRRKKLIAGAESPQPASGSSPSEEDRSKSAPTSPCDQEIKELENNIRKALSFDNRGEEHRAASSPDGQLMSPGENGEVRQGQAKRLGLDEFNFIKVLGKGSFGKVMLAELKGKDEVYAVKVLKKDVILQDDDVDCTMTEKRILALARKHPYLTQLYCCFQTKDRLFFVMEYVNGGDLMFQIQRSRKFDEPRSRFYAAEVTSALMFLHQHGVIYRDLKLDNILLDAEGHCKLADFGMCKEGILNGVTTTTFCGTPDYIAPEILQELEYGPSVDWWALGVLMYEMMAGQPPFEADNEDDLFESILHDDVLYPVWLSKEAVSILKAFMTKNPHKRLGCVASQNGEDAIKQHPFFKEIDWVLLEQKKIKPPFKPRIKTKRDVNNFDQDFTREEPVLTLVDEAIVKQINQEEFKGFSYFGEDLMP

Sequence of Protein kinase C delta type (Q05655 whole entry, the tested form may be a part): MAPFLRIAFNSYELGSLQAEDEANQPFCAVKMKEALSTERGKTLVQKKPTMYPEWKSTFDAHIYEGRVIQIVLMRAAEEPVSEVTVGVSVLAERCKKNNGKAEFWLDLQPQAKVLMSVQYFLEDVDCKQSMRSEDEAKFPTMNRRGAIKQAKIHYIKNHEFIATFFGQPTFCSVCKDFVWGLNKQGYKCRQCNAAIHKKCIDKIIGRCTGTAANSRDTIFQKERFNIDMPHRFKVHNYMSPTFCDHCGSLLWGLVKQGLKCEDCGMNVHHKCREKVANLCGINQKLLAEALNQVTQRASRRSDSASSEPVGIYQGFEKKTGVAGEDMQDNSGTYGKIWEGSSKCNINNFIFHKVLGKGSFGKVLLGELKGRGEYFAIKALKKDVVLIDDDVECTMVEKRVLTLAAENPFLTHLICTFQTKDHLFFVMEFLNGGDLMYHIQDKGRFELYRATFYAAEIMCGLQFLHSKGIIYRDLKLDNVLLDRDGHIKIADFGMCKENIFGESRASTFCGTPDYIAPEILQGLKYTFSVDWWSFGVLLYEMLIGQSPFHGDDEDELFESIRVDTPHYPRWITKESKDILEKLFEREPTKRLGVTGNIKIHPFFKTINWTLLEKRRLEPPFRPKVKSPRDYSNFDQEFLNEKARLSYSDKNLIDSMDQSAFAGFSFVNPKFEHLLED

Compound	EC50 [1] [µM]	EC50 [2] [µM]	EC50 [3] [µM]
O=C(/C=C(O)/C=C/c1ccc(O)c(O)c1)/C=C/c1ccc(O)c(O)c1	12.5	6.57	11.1
CCCCCCCC(=O)OC[C@H](CO)OC(=O)CCCCCCC	–	5.24	–
CCCCCCCC/C=C\CCCCCCCC(=O)OC[C@H](CO)OC(=O)CCCCCCC/C=C\CCCCCCCC	7.49	8.67	14.3
COc1cc(/C=C/C(=O)CC(=O)/C=C/c2ccc(O)c(OC)c2)ccc1O [CURCUMIN]	10.7	11.1	8.81
CCCCCCCCCCCCCC(=O)O[C@@H]1[C@@H](C)[C@@]2(O)[C@@H](C=C(CO)C[C@]3(O)C(=O)C(C)=C[C@@H]23)[C@@H]2C(C)(C)[C@]12OC(C)=O [PHORBOL MYRISTATE ACETATE]	5.17	3.19	5.56

Now from value to compound:

EC50 [1] [µM]	EC50 [2] [µM]	EC50 [3] [µM]	Compound
8.98	5.95	10.6	CCCCCCCCCCCCCCCCOc1ccc(/C=C/C(O)=C/C(=O)/C=C/c2ccc(O)c(OC)c2)cc1OC
8.69	4	9.79	CCCCCCCCOc1ccc(/C=C/C(O)=C/C(=O)/C=C/c2ccc(O)c(OC)c2)cc1OC
